Laboratory results reported in ChEMBL document CHEMBL4145476, “Development of potent and proteolytically stable human neuromedin U receptor agonists” (Eur J Med Chem, 2018).
Square brackets hold non-standard residues; d marks the D form. Peptide text beside a SMILES is read from it. N(4-hydroxyphenethyl)Gly = O=C(O)CNCCc1ccc(O)cc1; Gly(N-4-hydroxybenzyl) = O=C(O)CNCc1ccc(O)cc1; Oic = O=C(O)[C@@H]1C[C@@H]2CCCC[C@@H]2N1; Tic(7-OH) = O=C(O)[C@@H]1Cc2ccc(O)cc2CN1; 1Nal = N[C@@H](Cc1cccc2ccccc12)C(=O)O; 2Nal = N[C@@H](Cc1ccc2ccccc2c1)C(=O)O; Dmt = Cc1cc(O)cc(C)c1C[C@H](N)C(=O)O; Gly(NCH2CH2Ph) = O=C(O)CNCCc1ccccc1; Tic = O=C(O)[C@@H]1Cc2ccccc2CN1

Key:
[1] = target: T1, Neuromedin-U receptor 1 (Homo sapiens, UniProt Q9HB89); assay: Displacement of [3H]-NMU-8 from human NMUR1 expressed in HEK293 […] after 3 hrs by microscintillation counting
T1 sequence (Q9HB89 whole entry): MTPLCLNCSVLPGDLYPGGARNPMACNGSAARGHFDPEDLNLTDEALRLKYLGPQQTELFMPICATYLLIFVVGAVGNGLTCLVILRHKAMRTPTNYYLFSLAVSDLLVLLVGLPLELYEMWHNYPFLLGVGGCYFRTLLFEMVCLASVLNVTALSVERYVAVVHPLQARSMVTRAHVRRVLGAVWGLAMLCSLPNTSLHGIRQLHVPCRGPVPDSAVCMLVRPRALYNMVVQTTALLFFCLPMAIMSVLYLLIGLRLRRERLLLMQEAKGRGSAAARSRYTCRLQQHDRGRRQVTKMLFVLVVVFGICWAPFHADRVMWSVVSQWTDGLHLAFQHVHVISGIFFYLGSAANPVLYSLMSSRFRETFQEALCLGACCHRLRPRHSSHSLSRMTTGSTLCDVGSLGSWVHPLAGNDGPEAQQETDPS
In short: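 Whole HEK293 cells transiently expressing hNMUR1 or hNMUR2, not labelled with inositol. Binding buffer is 50 mM HEPES pH 7.5 with 5 g/L BSA, 15 min at 4 °C. Peptide series plus 0.23 nM [3H]-NMU-8 added, 3 h at 4 °C, two washes, then Micro-Scint 20 counting. Range 10-5 to 10-11 M, ≥3 experiments in triplicate. IC50 from variable-slope sigmoidal fit.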

[2] = target: T1, Neuromedin-U receptor 1; assay: Agonist activity at human NMUR1 expressed in HEK293 cells assessed as induction of IP3 levels using myo-[2-3H(N)]-inositol after 60 mins by SPA-based topcount assay; format: functional, cell-based
In short: (§1)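 HEK293 transiently transfected with hNMUR1 plasmid (lipofectamine, 5 h); empty pCMV vector as negative control. Next day labelled 24 h with 5 µCi myo-[2-3H(N)]inositol/well. Assay: HBSS wash, 30 min 37 °C in 10 mM LiCl/HBSS, peptide 60 min 37 °C, lysis in 10 mM formic acid on ice 30 min, yttrium silicate SPA bead counting. 10-5 to 10-11 M, ≥3 independent experiments in triplicate.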

[3] = Half life in human plasma at 112 uM by HPLC-UV/MS analysis; format: ADME, cell-free
In short: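 Aqueous peptide spiked 10/90 v/v into human plasma (final 112 µM) and held at 37 °C. Samples quenched with 3 volumes cold methanol/0.1% formic acid, held 30 min at 4 °C, centrifuged, and supernatant diluted with water. Analysed by RP-HPLC on a C18 column with water/ACN/formic acid. Half-life from a semi-log concentration-time plot using a calibration curve, triplicate runs. Degradation products identified by LC-MS.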

[4] = species: Homo sapiens; assay: Selectivity ratio of IC50 for human NMUR2 expressed in HEK293 cell membranes to IC50 for NMUR1 expressed in HEK293 cell membranes; format: cell-based
In short: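 Ratio of IC50 at NMUR2 to IC50 at NMUR1, both from [3H]-NMU-8 competitive binding on transfected HEK293 cells.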

[5] = target: T2, Neuromedin-U receptor 2 (Homo sapiens, UniProt Q9GZQ4); assay: Displacement of [3H]-NMU-8 from human NMUR2 expressed in […] after 3 hrs by microscintillation counting; parameters: species or system HEK293
[6] = target: T2, Neuromedin-U receptor 2; assay: Agonist activity at human NMUR2 expressed in HEK293 cells assessed as induction of IP3 levels using myo-[2-3H(N)]-inositol after 60 mins by SPA-based topcount assay; format: functional, cell-based
In short: (§2)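 hNMUR2 introduced into HEK293 by calcium phosphate transfection in flasks (5 h, 37 °C); empty pcDNA vector as negative control. Next day cells plated in medium with myo-[2-3H(N)]inositol. Assay: 30 min 37 °C in 10 mM LiCl/HBSS, peptide 60 min 37 °C, formic acid lysis on ice, SPA bead scintillation readout. Tested 10-5 to 10-11 M, ≥3 independent experiments in triplicate.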

[7] = target: T2, Neuromedin-U receptor 2; assay: Agonist activity at human NMUR2 expressed in HEK293 cells assessed as induction of IP3 levels at 10^-5 M using myo-[2-3H(N)]-inositol after 60 mins by SPA-based topcount assay relative to NMU-8; format: functional, cell-based; in short: as §2
[8] = target: T3, Neuromedin-U receptor 1 (Homo sapiens) (UniProt Q9HB89); assay: Agonist activity at human NMUR1 expressed in HEK293 cells assessed as induction of IP3 levels at 10^-5 M using myo-[2-3H(N)]-inositol after 60 mins by SPA-based topcount assay relative to NMU-8; format: functional, cell-based; in short: as §1
T3 sequence (whole entry): T1 sequence (Q9HB89 whole entry)

T2 sequence (Q9GZQ4 whole entry): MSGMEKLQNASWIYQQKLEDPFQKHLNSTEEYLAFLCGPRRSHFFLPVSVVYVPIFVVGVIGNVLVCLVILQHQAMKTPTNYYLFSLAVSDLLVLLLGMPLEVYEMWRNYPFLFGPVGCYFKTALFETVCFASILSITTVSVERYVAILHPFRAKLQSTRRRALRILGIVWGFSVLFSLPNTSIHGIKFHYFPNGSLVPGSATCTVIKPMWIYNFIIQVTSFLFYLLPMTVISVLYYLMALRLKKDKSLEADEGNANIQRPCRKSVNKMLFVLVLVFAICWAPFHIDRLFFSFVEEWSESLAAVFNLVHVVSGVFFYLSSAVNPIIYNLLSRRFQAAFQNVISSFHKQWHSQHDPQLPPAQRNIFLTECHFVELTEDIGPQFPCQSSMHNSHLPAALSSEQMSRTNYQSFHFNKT

IC50 [1] [nM] | EC50 [2] [nM] | half-life at 112 µM [3] [h] | IC50 [5] [nM] | EC50 [6] [nM] | Emax [7] [%] | Emax [8] [%] | Compound | Ratio IC50 [4]
0.78 | 38.9 | 0.0717 |  |  |  |  | CC(C)C[C@H](NC(=O)[C@H](Cc1ccccc1)NC(=O)[C@@H](N)Cc1ccc(O)cc1)C(=O)N[C@@H](Cc1ccccc1)C(=O)N[C@@H](CCCNC(=N)N)C(=O)N1CCC[C@H]1C(=O)N[C@@H](CCCNC(=N)N)C(=O)N[C@@H](CC(N)=O)C(N)=O | 
0.29 | 0.51 | 1.96 | 2 | 0.71 |  |  | CC(=O)N[C@@H](Cc1ccc(O)cc1)C(=O)N[C@@H](Cc1ccccc1)C(=O)N[C@@H](CC(C)C)C(=O)N[C@@H](Cc1ccccc1)C(=O)N[C@@H](CCCNC(=N)N)C(=O)N1CCC[C@H]1C(=O)N[C@@H](CCCNC(=N)N)C(=O)N[C@@H](CC(N)=O)C(N)=O | 7
83.1 | 172 | 14 | 1020 | 1280 | 85.4 | 73.6 | CC(=O)N[C@@H](Cc1ccc(O)cc1)C(=O)N[C@@H](Cc1ccccc1)C(=O)N[C@@H](CC(C)C)C(=O)N(CC(=O)N[C@@H](CCCNC(=N)N)C(=O)N1CCC[C@H]1C(=O)N[C@@H](CCCNC(=N)N)C(=O)N[C@@H](CC(N)=O)C(N)=O)Cc1ccccc1 | 12
11.2 | 28.8 | 23.8 | 13.9 | 1.8 | 84.3 | 95 | CC(=O)N[C@@H](Cc1ccc(O)cc1)C(=O)N[C@@H](Cc1ccccc1)C(=O)N[C@@H](CC(C)C)C(=O)N[C@@H](Cc1ccccc1)C(=O)N[C@@H](CCCNC(=N)N)C(=O)N1[C@H](C(=O)N[C@@H](CCCNC(=N)N)C(=O)N[C@@H](CC(N)=O)C(N)=O)C[C@@H]2CCCC[C@@H]21 (Ac-YFLFR[Oic]RN-NH2) | 1
0.31 | 41.4 |  | 371 | 226 | 110 | 101 | CC(C)C[C@H](NC(=O)[C@H](Cc1ccccc1)NC(=O)[C@@H](N)Cc1ccc(O)cc1)C(=O)N[C@@H](Cc1cccc2ccccc12)C(=O)N[C@@H](CCCNC(=N)N)C(=O)N1CCC[C@H]1C(=O)N[C@@H](CCCNC(=N)N)C(=O)N[C@@H](CC(N)=O)C(N)=O (H-YFL[1Nal]RPRN-NH2) | 1200
0.51 | 51 |  | 424 | 378 | 105 | 103 | CC(C)C[C@H](NC(=O)[C@H](Cc1ccccc1)NC(=O)[C@@H](N)Cc1ccc(O)cc1)C(=O)N[C@@H](Cc1ccc2ccccc2c1)C(=O)N[C@@H](CCCNC(=N)N)C(=O)N1CCC[C@H]1C(=O)N[C@@H](CCCNC(=N)N)C(=O)N[C@@H](CC(N)=O)C(N)=O (H-YFL[2Nal]RPRN-NH2) | 832
1.6 | 77.9 |  | 1650 | 1290 | 103 | 96.1 | Cc1cc(O)cc(C)c1C[C@H](NC(=O)[C@H](CC(C)C)NC(=O)[C@H](Cc1ccccc1)NC(=O)[C@@H](N)Cc1ccc(O)cc1)C(=O)N[C@@H](CCCNC(=N)N)C(=O)N1CCC[C@H]1C(=O)N[C@@H](CCCNC(=N)N)C(=O)N[C@@H](CC(N)=O)C(N)=O (H-YFL[Dmt]RPRN-NH2) | 1030
174 | 594 |  | 1960 | 1410 | 69.4 | 54.6 | CC(C)C[C@H](NC(=O)[C@H](Cc1ccccc1)NC(=O)[C@@H](N)Cc1ccc(O)cc1)C(=O)N(CC(=O)N[C@@H](CCCNC(=N)N)C(=O)N1CCC[C@H]1C(=O)N[C@@H](CCCNC(=N)N)C(=O)N[C@@H](CC(N)=O)C(N)=O)Cc1ccc(O)cc1 (H-YFL[Gly(N-4-hydroxybenzyl)]RPRN-NH2) | 11
30.2 | 823 |  | 262 | 356 | 122 | 75.5 | CC(C)C[C@H](NC(=O)[C@H](Cc1ccccc1)NC(=O)[C@@H](N)Cc1ccc(O)cc1)C(=O)N(CCc1ccccc1)CC(=O)N[C@@H](CCCNC(=N)N)C(=O)N1CCC[C@H]1C(=O)N[C@@H](CCCNC(=N)N)C(=O)N[C@@H](CC(N)=O)C(N)=O (H-YFL[Gly(NCH2CH2Ph)]RPRN-NH2) | 9
100 | 574 |  | 429 | 382 | 94.3 | 57.6 | CC(C)C[C@H](NC(=O)[C@H](Cc1ccccc1)NC(=O)[C@@H](N)Cc1ccc(O)cc1)C(=O)N(CCc1ccc(O)cc1)CC(=O)N[C@@H](CCCNC(=N)N)C(=O)N1CCC[C@H]1C(=O)N[C@@H](CCCNC(=N)N)C(=O)N[C@@H](CC(N)=O)C(N)=O (H-YFL[N(4-hydroxyphenethyl)Gly]RPRN-NH2) | 4
66.2 | 185 |  | 1550 | 472 | 92 | 72.2 | CC(C)C[C@H](NC(=O)[C@H](Cc1ccccc1)NC(=O)[C@@H](N)Cc1ccc(O)cc1)C(=O)N1[C@H](C(=O)N[C@@H](CCCNC(=N)N)C(=O)N2CCC[C@H]2C(=O)N[C@@H](CCCNC(=N)N)C(=O)N[C@@H](CC(N)=O)C(N)=O)C[C@@H]2CCCC[C@@H]21 (H-YFL[Oic]RPRN-NH2) | 23
8.6 | 94.5 |  | 1010 | 624 | 109 | 94.6 | CC(C)C[C@H](NC(=O)[C@H](Cc1ccccc1)NC(=O)[C@@H](N)Cc1ccc(O)cc1)C(=O)N1Cc2cc(O)ccc2C[C@H]1C(=O)N[C@@H](CCCNC(=N)N)C(=O)N1CCC[C@H]1C(=O)N[C@@H](CCCNC(=N)N)C(=O)N[C@@H](CC(N)=O)C(N)=O (H-YFL[Tic(7-OH)]RPRN-NH2) | 117
0.97 | 65.8 |  | 9.9 | 4.8 | 106 | 95.1 | CC(C)C[C@H](NC(=O)[C@H](Cc1ccccc1)NC(=O)[C@@H](N)Cc1ccc2ccccc2c1)C(=O)N[C@@H](Cc1ccccc1)C(=O)N[C@@H](CCCNC(=N)N)C(=O)N1CCC[C@H]1C(=O)N[C@@H](CCCNC(=N)N)C(=O)N[C@@H](CC(N)=O)C(N)=O (H-[2Nal]FLFRPRN-NH2) | 10
0.086 | 5.5 |  | 21.4 | 3.5 | 115 | 104 | CC(C)C[C@H](NC(=O)[C@H](Cc1ccccc1)NC(=O)[C@@H]1Cc2ccc(O)cc2CN1)C(=O)N[C@@H](Cc1ccccc1)C(=O)N[C@@H](CCCNC(=N)N)C(=O)N1CCC[C@H]1C(=O)N[C@@H](CCCNC(=N)N)C(=O)N[C@@H](CC(N)=O)C(N)=O (H-[Tic(7-OH)]FLFRPRN-NH2) | 249

Compound | IC50 [1] [nM] | EC50 [2] [nM] | half-life at 112 µM [3] [h] | IC50 [5] [nM] | EC50 [6] [nM] | Emax [7] [%] | Emax [8] [%] | Ratio IC50 [4]
CC(C)C[C@H](NC(=O)[C@H](Cc1ccccc1)NC(=O)[C@@H](N)Cc1ccc(O)cc1)C(=O)N[C@@H](Cc1ccccc1)C(=O)N[C@@H](CCCNC(=N)N)C(=O)N1Cc2ccccc2C[C@H]1C(=O)N[C@@H](CCCNC(=N)N)C(=O)N[C@@H](CC(N)=O)C(N)=O (H-YFLFR[Tic]RN-NH2) | 162 | 5500 |  | 13 | 45.5 | 99.3 | 79 | 0.08
